# Biological target: T1, Neprilysin (Rattus norvegicus, UniProt P07861)
# T1 sequence (P07861 whole entry): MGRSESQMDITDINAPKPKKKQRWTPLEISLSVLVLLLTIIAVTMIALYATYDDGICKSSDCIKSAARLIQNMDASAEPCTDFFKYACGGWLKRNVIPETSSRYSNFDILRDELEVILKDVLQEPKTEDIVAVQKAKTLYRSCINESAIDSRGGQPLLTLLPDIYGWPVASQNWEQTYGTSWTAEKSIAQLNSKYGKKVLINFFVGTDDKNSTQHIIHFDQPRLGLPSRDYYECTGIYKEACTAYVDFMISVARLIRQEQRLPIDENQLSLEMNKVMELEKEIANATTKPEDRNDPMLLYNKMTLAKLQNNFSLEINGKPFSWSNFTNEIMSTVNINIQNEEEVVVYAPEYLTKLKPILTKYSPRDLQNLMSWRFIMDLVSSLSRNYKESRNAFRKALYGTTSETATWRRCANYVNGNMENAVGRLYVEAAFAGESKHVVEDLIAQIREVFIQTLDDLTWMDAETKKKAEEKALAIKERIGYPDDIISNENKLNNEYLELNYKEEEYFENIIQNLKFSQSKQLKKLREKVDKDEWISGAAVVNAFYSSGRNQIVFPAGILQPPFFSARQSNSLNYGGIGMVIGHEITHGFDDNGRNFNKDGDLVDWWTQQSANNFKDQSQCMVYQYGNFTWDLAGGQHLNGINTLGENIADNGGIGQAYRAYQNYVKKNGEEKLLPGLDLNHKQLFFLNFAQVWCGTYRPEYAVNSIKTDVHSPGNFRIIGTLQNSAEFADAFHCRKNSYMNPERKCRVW
# Experiment: In vitro inhibition of rat neutral endopeptidase by using GAAP as substrate
# Details: not given
# In short: (§1)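 Enzyme source was rat kidney cortex membranes (male Sprague-Dawley), 4.0 μg protein, plus 2.5 μg aminopeptidase M, in 50 mM Tris-HCl pH 7.4. Preincubated with inhibitor 10 min at 25 °C, then GAAP added (final 500 μM) for 25 min at 25 °C. Stopped with fast garnet, colour developed 30 min, OD read at 540 nm. Run in duplicate.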
row,Structure (SMILES),IC50
1,Cc1ccc([C@H](C[C@@H](Cc2ccc(-c3ccccc3)cc2)C(=O)NCCC(=O)O)C(=O)O)cc1,54 nM
2,O=C(O)CCC(=O)N[C@H](Cc1ccccc1)C[C@@H](Cc1ccccc1)C(=O)O,4000 nM
3,C[C@H](C[C@@H](Cc1ccc(-c2ccccc2)cc1)NC(=O)CC(=O)O)C(=O)O,92 nM
4,CO[C@H](C[C@@H](Cc1ccc(-c2ccccc2)cc1)C(=O)NCCC(=O)O)C(=O)O (stereo in doubt; 8h),> 1000 nM
5,O=C(O)CCNC(=O)[C@H](Cc1ccc(-c2ccccc2)cc1)C[C@@H](Oc1ccccc1)C(=O)O (stereo in doubt; 8f),> 1000 nM
6,CC(C)c1ccc(CC(CC(Cc2ccc(C(C)C)cc2)C(=O)NCCC(=O)O)C(=O)O)cc1 (stereo not drawn),489 nM
7,CCCC[C@H](C[C@@H](Cc1ccc(-c2ccccc2)cc1)C(=O)NCCC(=O)O)C(=O)O,66 nM
8,COc1ccc(C[C@H](C[C@@H](Cc2ccc(-c3ccccc3)cc2)C(=O)NCCC(=O)O)C(=O)O)cc1OC,54 nM
9,O=C(O)C1CCC(NC(=O)C(Cc2ccc(-n3cccc3)cc2)CC(Cc2ccc(-n3cccc3)cc2)C(=O)O)CC1 (stereo not drawn),515 nM
10,O=C(O)CCNC(=O)[C@@H](CCC(=O)O)Cc1ccc(-c2ccccc2)cc1,155 nM
11,C[C@H](C[C@@H](Cc1ccc(-c2ccccc2)cc1)NC(=O)CCCCC(=O)O)C(=O)O,324 nM
12,O=C(O)CCNC(=O)C(Cc1ccccc1)CC(Cc1ccccc1)C(=O)O (stereo not drawn),1200 nM
13,O=C(O)CCNC(=O)C(Cc1ccc(-c2nccs2)cc1)CC(Cc1ccc(-c2nccs2)cc1)C(=O)O (stereo not drawn),> 1000 nM
14,O=C(O)CCNC(=O)C(Cc1ccc(Oc2ccccc2)cc1)CC(Cc1ccc(Oc2ccccc2)cc1)C(=O)O (stereo not drawn),203 nM
15,C[C@H](C[C@@H](Cc1ccc(-c2ccccc2)cc1)NC(=O)CCCC(=O)O)C(=O)O,90 nM

# Next, values leading:
row,IC50,Structure (SMILES)
1,46 nM,COCC[C@H](C[C@@H](Cc1ccc(-c2ccccc2)cc1)C(=O)NCCC(=O)O)C(=O)O
2,44 nM,O=C(O)CCNC(=O)[C@H](Cc1ccc(-c2ccccc2)cc1)C[C@@H](Oc1ccccc1)C(=O)O (stereo in doubt; 8e)
3,49 nM,O=C(O)CCNC(=O)C(Cc1ccc(-c2ccccc2)cc1)CC(Cc1ccc(-c2ccccc2)cc1)C(=O)O (stereo not drawn)
4,42 nM,CO[C@H](C[C@@H](Cc1ccc(-c2ccccc2)cc1)C(=O)NCCC(=O)O)C(=O)O (stereo in doubt; 8g)
5,49 nM,CO[C@H](C[C@@H](Cc1ccc(-c2ccccc2)cc1)NC(=O)CCCC(=O)O)C(=O)O
6,11 nM,COc1ccc(C[C@H](C[C@@H](Cc2ccc(-c3ccccc3)cc2)C(=O)NCC(O)C(=O)O)C(=O)O)cc1OC (stereo partly drawn)
7,21 nM,CCCC[C@H](C[C@@H](Cc1ccc(-c2ccccc2)cc1)C(=O)NCC(O)C(=O)O)C(=O)O (stereo partly drawn)
8,19 nM,O=C(O)CCNC(=O)[C@H](Cc1ccc(-c2ccccc2)cc1)C[C@@H](Cc1ccc(-c2nccs2)cc1)C(=O)O
9,36 nM,O=C(O)CCNC(=O)C(Cc1ccc(-n2cccc2)cc1)CC(Cc1ccc(-n2cccc2)cc1)C(=O)O (stereo not drawn)
10,41 nM,C[C@H](C[C@@H](Cc1ccc(-c2ccccc2)cc1)C(=O)NCCC(=O)O)C(=O)O

# Biological target: T2, Neprilysin (Rattus norvegicus) (UniProt P07861)
# T2 sequence (whole entry): T1 sequence (P07861 whole entry)
# Experiment: The compound was tested in vitro for inhibition of Neutral endopeptidase by using GAAP as substrate
# Details: concentration not given here
# In short: as §1
row,inhibition,Structure (SMILES)
1,52%,O=C(O)C1CCC(NC(=O)C(Cc2ccccc2)CC(Cc2ccccc2)C(=O)O)CC1 (stereo not drawn)
2,43%,O=C(O)CCNC(=O)C(Cc1ccc(-c2nccs2)cc1)CC(Cc1ccc(-c2nccs2)cc1)C(=O)O (stereo not drawn)

# Biological target: T1, Neprilysin
# Experiment: The compound was tested for inhibition of Neutral endopeptidase by using GAAP as substrate
# Details: not given
# In short: as §1
row,IC50,Structure (SMILES)
1,1200 nM,O=C(O)CCNC(=O)[C@H](Cc1ccccc1)C[C@@H](Cc1ccccc1)C(=O)O
2,155 nM,O=C(O)CCNC(=O)[C@@H](CCC(=O)O)Cc1ccc(-c2ccccc2)cc1

# Biological target: T1, Neprilysin
# Experiment: The compound was tested in vitro for inhibition of Neutral endopeptidase by using ANF(atrial natriuretic factor) as substrate
# Details: not given
# In short: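 NEP (5.0 μg) preincubated 10 min with inhibitor in 50 mM Tris-HCl pH 7.4. Reaction started with r-ANF (final 20 μM) and run 10 min at 37 °C, then stopped with 0.6% TFA. Substrate loss measured by 3 min isocratic RP-HPLC on a C4 cartridge. Run in duplicate.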
row,IC50,Structure (SMILES)
1,2 nM,O=C(O)CCNC(=O)[C@H](Cc1ccc(-c2ccccc2)cc1)NCP(=O)(O)O

# Biological target: T1, Neprilysin
# Experiment: The compound was tested in vitro for inhibition of Neutral endopeptidase by using Leu enkephalin as substrate
# Details: not given
# In short: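 NEP (30 ng) preincubated 10 min with inhibitor in 50 mM Tris-HCl pH 7.4. Substrate disappearance followed by 6 min isocratic RP-HPLC on a C4 column. Duplicates.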
row,IC50,Structure (SMILES)
1,9 nM,O=C(O)CCNC(=O)[C@H](Cc1ccccc1)C[C@@H](Cc1ccccc1)C(=O)O
2,0.7 nM,O=C(O)CCNC(=O)[C@@H](CCC(=O)O)Cc1ccc(-c2ccccc2)cc1
3,0.81 nM,O=C(O)CCNC(=O)[C@H](Cc1ccc(-c2ccccc2)cc1)NCP(=O)(O)O
